Assay outcomes: PubChem BioAssay, The Scripps Research Institute Molecular Screening Center
In the library only some 3.1% were active in any assay of this set; here they are far more common.
OX1R antag-1 = antagonists of human orexin 1 receptor (OX1R); inhibition, % at 6.6 µM; O43613; 1.8% of 330,000 active; OX1R-expressing cells, FRET antagonist read-out; AID 485270; in the data active = inhibition mostly above about 38%, no sharp cut-off; inactive = mostly below about 40%;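 also: 0% = agonist challenge alone and 100% = reference antagonist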
GPR7 antag = blocks human GPR7 receptor signaling. P48145. GPR7-expressing cells, fluorescence antagonist assay. inhibition, % at 4.4 µM. 1.1% of 290,000 active. AID 1861; in the data active = inhibition above about 16%, passing the limit was not always enough;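 also: cells stimulated with the agonist NPW; 0% = agonist with vehicle and 100% = vehicle without agonist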
Target sequence (P48145 whole entry, looked up): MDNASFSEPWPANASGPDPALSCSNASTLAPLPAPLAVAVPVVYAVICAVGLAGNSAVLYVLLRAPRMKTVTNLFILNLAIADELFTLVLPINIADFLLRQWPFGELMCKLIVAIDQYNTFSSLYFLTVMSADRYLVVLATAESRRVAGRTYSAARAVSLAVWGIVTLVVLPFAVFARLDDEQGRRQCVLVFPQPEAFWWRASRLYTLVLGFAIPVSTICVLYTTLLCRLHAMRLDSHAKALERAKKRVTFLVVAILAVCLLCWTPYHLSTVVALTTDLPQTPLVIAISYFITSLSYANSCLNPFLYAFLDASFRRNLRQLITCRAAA
GalR3 antagonist = blocks the human galanin receptor 3. O60755. HEK293 GalR3-CNG cAMP membrane potential fluorescence; galR3 body fused to GalR1 C-terminus. inhibition, % at 3 µM. 0.44% of 360,000 active;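 active = inhibition above the screen-wide average plus 3 SD, cut at about 13% in these data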;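 also: forskolin and galanin both at EC90 stimulate the cells; cAMP rise reported by CNG channel membrane potential dye signal; 0% = forskolin plus galanin with DMSO and 100% = forskolin alone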
Target sequence (O60755 1-299 limits assumed): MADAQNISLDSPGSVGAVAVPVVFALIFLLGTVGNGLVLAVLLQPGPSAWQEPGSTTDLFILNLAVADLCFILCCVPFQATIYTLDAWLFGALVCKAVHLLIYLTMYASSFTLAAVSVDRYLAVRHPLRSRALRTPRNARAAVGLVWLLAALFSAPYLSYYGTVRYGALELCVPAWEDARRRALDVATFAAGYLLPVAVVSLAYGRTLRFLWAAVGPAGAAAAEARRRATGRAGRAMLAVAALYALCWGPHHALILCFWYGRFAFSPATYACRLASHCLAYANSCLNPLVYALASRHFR
CHO parental Ca = counter-screen for OX1R antagonists: effect in parental CHO cells | inhibition, % at 5.6 µM | AID 463079 | 0.63% of 330,000 active | parental CHO-K1, ATP-induced calcium, Fluo-8 fluorescence;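 active = inhibition above that plate's mean sample inhibition plus 3 SD, cut at about 26% in these data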;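 also: 0% = ATP-challenged DMSO wells and 100% = DMSO wells without ATP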
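Material: parental CHO cells / Compound: single nominal dose of 5.6 µM per compound / Signal: Fluo-8 fluorescence / Replicates: singlicate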
OX1R antag-2 = antagonists of human orexin 1 receptor; CHO/OX1R cells, Fluo-8 calcium fluorescence, orexin A; inhibition, % at 5 µM; 0.43% of 330,000 active;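 active = inhibition above its plate's threshold, mean inhibition of all tested compounds on the plate plus 3 SD, cut at about 37% in these data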;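 also: 0% = orexin A challenge wells and 100% = SB-334867-A antagonist wells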
OX1R HTRF confirm = OX1R (human) antagonism, HTRF confirmed; shares compounds with OX1R antag-1; OX1R-expressing cells, HTRF antagonist assay; inhibition, % at 6.6 µM; 49% of 1,800 active; AID 492964; in the data active = inhibition above about 55%;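 also: CHO cells expressing OX1R stimulated with orexin A at about EC80; 0% = agonist challenge alone and 100% = reference antagonist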
CHO-K1 HTRF = counter-screen: parental CHO-K1 HTRF response | 48% of 1,800 active | shares compounds with OX1R antag-1 | inhibition, % at 6.6 µM | parental CHO-K1 cells, HTRF counterscreen; in the data active = inhibition above about 17%;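 also: 0% = agonist challenge with vehicle and 100% = vehicle alone without agonist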
Starred values were filed as active, the others as inactive.

Screening CN1OC[C@@H]2CN(C(=O)c3ccc([N+](=O)[O-])cc3)[C@H](c3ccccc3Br)C[C@@H]21 returned GalR3 antagonist -2.
For COC(=O)c1c(NC(=O)c2ccco2)sc2c1C(C(=O)OC)CC2 (stereo not drawn) the results were OX1R antag-1 80*, GPR7 antag -4, GalR3 antagonist -3, CHO parental Ca -29, OX1R antag-2 -1, OX1R HTRF confirm 62* and CHO-K1 HTRF -6.
Screening COc1cccc(N=Nc2c(=O)[nH]n3c(=O)cc(C)[nH]c23)c1 returned OX1R antag-1 107*, GPR7 antag -6, GalR3 antagonist -1, CHO parental Ca 4, OX1R antag-2 -2, OX1R HTRF confirm 41 and CHO-K1 HTRF 48*.
CCCCC[n+]1ccn(C2=C([O-])c3ccccc3C(=O)/C2=N\S(=O)(=O)c2ccccc2)c1 was read as OX1R antag-1 100*, GPR7 antag 6, GalR3 antagonist -3, CHO parental Ca -31, OX1R antag-2 -30, OX1R HTRF confirm 47 and CHO-K1 HTRF 52*.
`CS(=O)(=O)c1ccc(Sc2nc3ccccc3s2)c([N+](=O)[O-])c1` gave OX1R antag-1 37, GPR7 antag 0, CHO parental Ca 0 and OX1R antag-2 -11.
COc1ccc(/C=C/CN2CCC(C(=O)NC(c3ccc(F)cc3)c3ccc4ccccc4n3)CC2)cc1 (stereo not drawn) was read as GalR3 antagonist -4.
`COc1ccc(-n2nc([N+](=O)[O-])c(=NCCCN3CCCC3=O)n2O)cc1` gave OX1R antag-1 154*, GPR7 antag -13, GalR3 antagonist -5, CHO parental Ca -5, OX1R antag-2 0, OX1R HTRF confirm 51 and CHO-K1 HTRF 88*.
`O=C(NC1CCCC1)c1cc2c(=O)n3ccccc3nc2s1` gave OX1R antag-1 25, GalR3 antagonist -7, CHO parental Ca -16 and OX1R antag-2 -23.
Cc1ccccc1CNC(=O)c1ccccc1NS(C)(=O)=O was read as OX1R antag-1 105*, GPR7 antag 2, GalR3 antagonist -3, CHO parental Ca -12, OX1R antag-2 0, OX1R HTRF confirm 26 and CHO-K1 HTRF 0.
For O=C(Nc1ccc(N2CCOCC2)cc1)c1csc(COCCO)n1 the results were GalR3 antagonist 0.
Screening CC(C)[n+]1ccn(C2=C([O-])c3ccccc3C(=O)/C2=N\S(=O)(=O)c2ccccc2)c1 returned OX1R antag-1 77*, GPR7 antag 5, GalR3 antagonist -7, CHO parental Ca -3, OX1R antag-2 -19, OX1R HTRF confirm 69* and CHO-K1 HTRF 96*.
For Cc1c(NC(=O)CN2C(=O)C(=O)c3ccccc32)c(=O)n(-c2ccccc2)n1C the results were OX1R antag-1 80*, GPR7 antag -14, GalR3 antagonist -2, CHO parental Ca -12, OX1R antag-2 -16, OX1R HTRF confirm 53 and CHO-K1 HTRF 51*.
COc1ccc(NC(=O)C2CCN(S(=O)(=O)c3ccc(N4CCCC4=O)cc3)CC2)cc1OC was read as OX1R antag-1 4, GPR7 antag -3, GalR3 antagonist -10, CHO parental Ca -20 and OX1R antag-2 -17.
Screening C#CCOCC1CNC(=S)O1 (stereo not drawn) returned GalR3 antagonist 2.
`CC(=O)Nc1ccc(S(=O)(=O)NCc2nc(-c3ccc(C)cc3)no2)cc1` gave OX1R antag-1 14, GPR7 antag -16, GalR3 antagonist 0, CHO parental Ca -18 and OX1R antag-2 -13.
`c1ccc2c(c1)oc1c(NCc3ccc4c(c3)OCO4)ncnc12` gave OX1R antag-1 88*, GPR7 antag 2, CHO parental Ca 19, OX1R antag-2 29, OX1R HTRF confirm 82* and CHO-K1 HTRF 4.
For CC1(C)CC(NS(=O)(=O)c2ccc(F)cc2)CC(C)(C)N1 the results were OX1R antag-1 86*, GPR7 antag -2, GalR3 antagonist 6, CHO parental Ca -8, OX1R antag-2 -2, OX1R HTRF confirm 20 and CHO-K1 HTRF -2.
`CC(=O)NC1=C(Nc2ccc(N(C)C)cc2)C(=O)c2ccccc2C1=O` gave OX1R antag-1 120*, GPR7 antag -14, GalR3 antagonist -7, CHO parental Ca -10, OX1R antag-2 -13, OX1R HTRF confirm 66* and CHO-K1 HTRF 92*.
CCCN(CCC)CC(O)Cn1cc(/C=C/C(=O)c2ccccc2)c2ccccc21 (stereo not drawn) was read as GPR7 antag 6 and GalR3 antagonist -10.
`N=c1c(C(=O)NC2CCCC2)cc2c(=O)n3ccccc3nc2n1CCN1CCOCC1` gave OX1R antag-1 102*, GPR7 antag -6, GalR3 antagonist -2, CHO parental Ca -8, OX1R antag-2 -7, OX1R HTRF confirm 35 and CHO-K1 HTRF 43*.
Screening CC1(C(=O)NCc2ccccc2)CCC(=O)N1CCCn1ccnc1 (stereo not drawn) returned GalR3 antagonist -8.
For COc1cccc(S(=O)(=O)N(C)C[C@@H]2OCc3cn(nn3)CCCC(=O)N([C@@H](C)CO)C[C@H]2C)c1 the results were GalR3 antagonist -7.
`COc1ccc(CCNC(=O)CN(c2cc(OC)ccc2OC)S(=O)(=O)c2ccccc2)cc1` gave OX1R antag-1 28, GPR7 antag -12, GalR3 antagonist -11, CHO parental Ca -30 and OX1R antag-2 -22.
`O=C(N/N=C/c1cc([N+](=O)[O-])ccc1N1CCNCC1)c1ccc([N+](=O)[O-])cc1` gave OX1R antag-1 78*, GPR7 antag 6, GalR3 antagonist -5, CHO parental Ca -12, OX1R antag-2 -8, OX1R HTRF confirm 52 and CHO-K1 HTRF 69*.
Screening Cc1c(N=O)c(-c2ccccc2)n(O)[n+]1[O-] returned GalR3 antagonist 2.
For O=[N+]([O-])c1ccc(C2=Nn3cnnc3SC2)cc1 the results were OX1R antag-1 88*, GPR7 antag 3, GalR3 antagonist -5, CHO parental Ca -8, OX1R antag-2 -30, OX1R HTRF confirm 58* and CHO-K1 HTRF 93*.
Screening O=Nc1c2nc3ccccc3n(O)c-2c2ccccc12 returned OX1R antag-1 91*, GPR7 antag -12, GalR3 antagonist -3, CHO parental Ca -14, OX1R antag-2 -32, OX1R HTRF confirm 38 and CHO-K1 HTRF 49*.
Cn1c(=O)c2c(nc(NCCCN3CCOCC3)n2Cc2ccc(Cl)c(Cl)c2)n(C)c1=O was read as GPR7 antag -4 and GalR3 antagonist 10.
Screening Cc1csc(NC(=O)c2cnc3ccccc3n2)n1 returned OX1R antag-1 113*, GPR7 antag 5, GalR3 antagonist -6, CHO parental Ca -1, OX1R antag-2 -11, OX1R HTRF confirm 29 and CHO-K1 HTRF 48*.
